Experimental data published in ChEMBL document CHEMBL1134325, “Diaminoindanes as microsomal triglyceride transfer protein inhibitors” (J Med Chem, 2001).

tested on: Rattus norvegicus; experiment: Inhibition of total cholesterol in normolipidemic rats after 2 hr of 50 mg/kg oral dosing; assay type: functional
Summary of the method: (§1)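 Overnight-fasted normolipidemic rats received a single oral dose in cornstarch vehicle. Blood was drawn at 2, 6 and 24 h post-dose and assayed for triglycerides and total cholesterol, with free access to food after the 6 h sample. Value is mean percent inhibition versus a separate vehicle-treated group, unpaired t test p < 0.05, NS = no significant change, N = 6.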

`O=C(Nc1ccc2c(c1)CC(NS(=O)(=O)c1ccccc1)C2)c1ccccc1-c1ccc(C(F)(F)F)cc1` (stereo not given) and `Cc1cc(C)c(-c2ccc(C(F)(F)F)cc2)c(C(=O)Nc2ccc3c(c2)C[C@H](NS(=O)(=O)c2cccs2)C3)c1` are the same in Reduction: 21% for the first, 21% for the second.

First: Cc1cc(C)c(-c2ccc(C(F)(F)F)cc2)c(C(=O)Nc2ccc3c(c2)C[C@@H](NS(=O)(=O)c2cccs2)C3)c1
Second: COC(=O)NC1CCc2ccc(NC(=O)c3cc(C)cc(C)c3-c3ccc(C(F)(F)F)cc3)cc2CC1 (stereo not given)
The Reduction of the first is higher: 33% for the first, 17% for the second.

`COC(=O)N1CCN([C@@H]2Cc3ccc(NC(=O)c4cccc(C)c4-c4ccc(C(F)(F)F)cc4)cc3C2)CC1` showed a Reduction of 23%.

tested on: Rattus norvegicus; experiment: Inhibition of plasma triglycerides in normolipidemic rats after 6 h of […] mg/kg oral dosing; no significant change; assay type: functional, organism-based; design: dose 50 mg/kg

In the case of `COC(=O)N1CCN([C@@H]2Cc3ccc(NC(=O)c4cccc(C)c4-c4ccc(C(F)(F)F)cc4)cc3C2)CC1`, the NS is reported as “no significant change”.

tested on: Rattus norvegicus; experiment: Inhibition of total cholesterol in normolipidemic rats after 6 hr of 50 mg/kg oral dosing; assay type: functional; summary of the method: as §1

Going from `Cc1cc(C)c(-c2ccc(C(F)(F)F)cc2)c(C(=O)Nc2ccc3c(c2)C[C@H](NS(=O)(=O)c2cccs2)C3)c1` to `Cc1cc(C)c(-c2ccc(C(F)(F)F)cc2)c(C(=O)Nc2ccc3c(c2)C[C@@H](NS(=O)(=O)c2cccs2)C3)c1`, the Reduction rises from 34% to 46%.

Going from `COC(=O)N1CCN([C@@H]2Cc3ccc(NC(=O)c4cccc(C)c4-c4ccc(C(F)(F)F)cc4)cc3C2)CC1` to `COC(=O)NC1CCc2ccc(NC(=O)c3cc(C)cc(C)c3-c3ccc(C(F)(F)F)cc3)cc2CC1` (stereo not given), the Reduction rises from 20% to 21%.

tested on: Rattus norvegicus; experiment: Inhibition of total cholesterol in normolipidemic rats after 24 hr of 50 mg/kg oral dosing; assay type: functional; summary of the method: as §1

Compared with `Cc1cc(C)c(-c2ccc(C(F)(F)F)cc2)c(C(=O)Nc2ccc3c(c2)C[C@H](NS(=O)(=O)c2cccs2)C3)c1`, `COC(=O)NC1CCc2ccc(NC(=O)c3cc(C)cc(C)c3-c3ccc(C(F)(F)F)cc3)cc2CC1` (stereo not given) is lower in Reduction: 47% for the first, 22% for the second.

tested on: Rattus norvegicus; experiment: Inhibition of plasma triglycerides in normolipidemic rats after 6 hr of 50 mg/kg oral dosing; assay type: functional; summary of the method: as §1

Going from `O=C(Nc1ccc2c(c1)CC(NS(=O)(=O)c1ccccc1)C2)c1ccccc1-c1ccc(C(F)(F)F)cc1` (stereo not given) to `Cc1cc(C)c(-c2ccc(C(F)(F)F)cc2)c(C(=O)Nc2ccc3c(c2)C[C@H](NS(=O)(=O)c2cccs2)C3)c1`, the Reduction rises from 30% to 48%.

Going from `Cc1cc(C)c(-c2ccc(C(F)(F)F)cc2)c(C(=O)Nc2ccc3c(c2)C[C@@H](NS(=O)(=O)c2cccs2)C3)c1` to `COC(=O)NC1CCc2ccc(NC(=O)c3cc(C)cc(C)c3-c3ccc(C(F)(F)F)cc3)cc2CC1` (stereo not given), the Reduction falls from 68% to 44%.

tested on: Rattus norvegicus; experiment: Inhibition of total cholesterol in normolipidemic rats after 6 h of […] mg/kg oral dosing; no significant change; assay type: functional, organism-based; design: dose 50 mg/kg

With `O=C(Nc1ccc2c(c1)CC(NS(=O)(=O)c1ccccc1)C2)c1ccccc1-c1ccc(C(F)(F)F)cc1` (stereo not given) the NS was “no significant change”.

tested on: Rattus norvegicus; experiment: Inhibition of plasma triglycerides in normolipidemic rats after 24 hr of 50 mg/kg oral dosing; assay type: functional; summary of the method: as §1

Going from `Cc1cc(C)c(-c2ccc(C(F)(F)F)cc2)c(C(=O)Nc2ccc3c(c2)C[C@H](NS(=O)(=O)c2cccs2)C3)c1` to `COC(=O)NC1CCc2ccc(NC(=O)c3cc(C)cc(C)c3-c3ccc(C(F)(F)F)cc3)cc2CC1` (stereo not given), the Reduction falls from 46% to 36%.

molecular target: T1, Microsomal triglyceride transfer protein large subunit (Homo sapiens, UniProt P55157); experiment: In vitro inhibitory activity against MTP using MTP transfer assay
T1 sequence (P55157 whole entry): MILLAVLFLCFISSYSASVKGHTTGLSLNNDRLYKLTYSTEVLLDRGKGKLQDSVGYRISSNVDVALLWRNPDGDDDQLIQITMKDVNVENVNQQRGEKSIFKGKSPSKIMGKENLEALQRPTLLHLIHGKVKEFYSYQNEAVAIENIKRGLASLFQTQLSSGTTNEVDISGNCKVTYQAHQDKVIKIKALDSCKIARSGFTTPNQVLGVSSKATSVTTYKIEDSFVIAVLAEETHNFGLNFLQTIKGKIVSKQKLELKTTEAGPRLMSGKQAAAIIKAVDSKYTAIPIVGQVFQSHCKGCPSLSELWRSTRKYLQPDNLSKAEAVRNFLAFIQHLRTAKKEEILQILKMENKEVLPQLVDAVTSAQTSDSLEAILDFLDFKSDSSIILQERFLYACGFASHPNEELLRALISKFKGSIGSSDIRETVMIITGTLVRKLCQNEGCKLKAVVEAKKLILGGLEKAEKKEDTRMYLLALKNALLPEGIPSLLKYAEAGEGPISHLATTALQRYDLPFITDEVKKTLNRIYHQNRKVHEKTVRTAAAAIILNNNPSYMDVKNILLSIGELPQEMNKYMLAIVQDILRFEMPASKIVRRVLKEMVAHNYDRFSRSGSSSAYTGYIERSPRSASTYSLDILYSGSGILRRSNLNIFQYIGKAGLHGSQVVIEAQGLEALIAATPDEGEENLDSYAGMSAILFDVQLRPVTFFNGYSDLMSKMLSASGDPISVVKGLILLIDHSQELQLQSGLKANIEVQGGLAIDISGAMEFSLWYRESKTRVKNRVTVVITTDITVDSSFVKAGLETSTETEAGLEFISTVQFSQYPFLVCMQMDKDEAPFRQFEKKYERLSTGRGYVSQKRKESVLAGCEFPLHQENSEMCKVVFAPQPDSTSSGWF

Compared with `O=C(Nc1ccc2c(c1)CC(NS(=O)(=O)c1ccccc1)C2)c1ccccc1-c1ccc(C(F)(F)F)cc1` (stereo not given), `Cc1cc(C)c(-c2ccc(C(F)(F)F)cc2)c(C(=O)Nc2ccc3c(c2)C[C@H](NS(=O)(=O)c2cccs2)C3)c1` is 5.2-fold lower in IC50: 105 nM for the first, 20 nM for the second.

Going from `Cc1cc(C)c(-c2ccc(C(F)(F)F)cc2)c(C(=O)Nc2ccc3c(c2)C[C@@H](NS(=O)(=O)c2cccs2)C3)c1` to `COC(=O)NC1CCc2ccc(NC(=O)c3cc(C)cc(C)c3-c3ccc(C(F)(F)F)cc3)cc2CC1` (stereo not given), the IC50 falls from 180 nM to 20 nM (9-fold). The second is the more potent here.

Compound `COC(=O)N1CCN([C@@H]2Cc3ccc(NC(=O)c4cccc(C)c4-c4ccc(C(F)(F)F)cc4)cc3C2)CC1` has an IC50 of 1000 nM.

tested on: Rattus norvegicus; experiment: Inhibition of plasma triglycerides in normolipidemic rats after 24 h of 50 mg/kg oral dosing; no significant change; assay type: functional, organism-based; design: dose 50 mg/kg; summary of the method: as §1

For `O=C(Nc1ccc2c(c1)CC(NS(=O)(=O)c1ccccc1)C2)c1ccccc1-c1ccc(C(F)(F)F)cc1` (stereo not given), the NS was “no significant change”.
For `Cc1cc(C)c(-c2ccc(C(F)(F)F)cc2)c(C(=O)Nc2ccc3c(c2)C[C@@H](NS(=O)(=O)c2cccs2)C3)c1`, the NS was “no significant change”.
With `COC(=O)N1CCN([C@@H]2Cc3ccc(NC(=O)c4cccc(C)c4-c4ccc(C(F)(F)F)cc4)cc3C2)CC1` the NS was “no significant change”.

tested on: Rattus norvegicus; experiment: Inhibition of plasma triglycerides in normolipidemic rats after 2 hr of 50 mg/kg oral dosing; assay type: functional; summary of the method: as §1

Compared with `O=C(Nc1ccc2c(c1)CC(NS(=O)(=O)c1ccccc1)C2)c1ccccc1-c1ccc(C(F)(F)F)cc1` (stereo not given), `Cc1cc(C)c(-c2ccc(C(F)(F)F)cc2)c(C(=O)Nc2ccc3c(c2)C[C@H](NS(=O)(=O)c2cccs2)C3)c1` is higher in Reduction: 57% for the first, 77% for the second.

Going from `Cc1cc(C)c(-c2ccc(C(F)(F)F)cc2)c(C(=O)Nc2ccc3c(c2)C[C@@H](NS(=O)(=O)c2cccs2)C3)c1` to `COC(=O)NC1CCc2ccc(NC(=O)c3cc(C)cc(C)c3-c3ccc(C(F)(F)F)cc3)cc2CC1` (stereo not given), the Reduction falls from 79% to 73%.

For `COC(=O)N1CCN([C@@H]2Cc3ccc(NC(=O)c4cccc(C)c4-c4ccc(C(F)(F)F)cc4)cc3C2)CC1`, the Reduction was 58%.

tested on: Rattus norvegicus; experiment: Inhibition of total cholesterol in normolipidemic rats after 24 hr of 50 mg/kg oral dosing; no significant change; assay type: functional, organism-based; design: dose 50 mg/kg; summary of the method: as §1

With `O=C(Nc1ccc2c(c1)CC(NS(=O)(=O)c1ccccc1)C2)c1ccccc1-c1ccc(C(F)(F)F)cc1` (stereo not given) the NS was “no significant change”.
With `Cc1cc(C)c(-c2ccc(C(F)(F)F)cc2)c(C(=O)Nc2ccc3c(c2)C[C@@H](NS(=O)(=O)c2cccs2)C3)c1` the NS was “no significant change”.
For `COC(=O)N1CCN([C@@H]2Cc3ccc(NC(=O)c4cccc(C)c4-c4ccc(C(F)(F)F)cc4)cc3C2)CC1`, the NS was “no significant change”.
